In ChEMBL document CHEMBL3407374, “Synthesis of structural analogues of hexadecylphosphocholine and their antineoplastic, antimicrobial and amoebicidal activity” (Eur J Med Chem, 2015):
Converted amounts (≈) assume the structure as drawn.

Key:
[1] = tested on: MCF7; experiment: Cytotoxicity against human MCF7 cells after 24 hrs by MTT method; assay type: functional, cell-based; details: MCF7, 24 h
Procedure, shortened: (§1)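 MCF-7 grown in MEM with NEA, FCS, glutamine; A2780 in RPMI-1640 with FCS, glutamine; 37 °C, 5% CO₂, trypsin-EDTA passaging. Seeded 20 000 cells/well, treated after about 20 h; 24-h exposure. MTT read-out, formazan dissolved in DMSO, read at 492/520 nm. IC50 from log inhibitor versus normalized response sigmoidal fit.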

[2] = tested on: A2780; experiment: Cytotoxicity against human A2780 cells after 24 hrs by MTT method; assay type: functional, cell-based; details: A2780, 24 h; procedure, shortened: as §1
[3] = tested on: HuT78; experiment: Cytotoxicity against human HUT78 cells after 24 hrs by MTS method; assay type: functional, cell-based; details: HuT78, 24 h
Procedure, shortened: (§2)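 THP-1 and HUT-78 grown in suspension in RPMI-1640 with FCS, glutamine, penicillin-streptomycin, NEA, 2-sulfanylethanol, sodium pyruvate; 37 °C, 5% CO₂; passaged by centrifugation. 24-h exposure; MTS read-out (water-soluble formazan) at 492/520 nm. IC50 from log inhibitor versus normalized response sigmoidal fit.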

[4] = tested on: THP-1; experiment: Cytotoxicity against human THP1 cells after 24 hrs by MTS method; assay type: functional, cell-based; details: THP-1, 24 h; procedure, shortened: as §2
[5] = Cytotoxicity against human lymphocytes assessed as growth inhibition at 500 uM after 24 hrs by MTS method; assay type: cell-based, Lymphocyte; details: for inhibition at 24 h, 500 µM: human lymphocytes, read-out: GI; for growth inhibition (GI): lymphocyte, 24 h, 500 µM
[6] = tested on: Acanthamoeba lugdunensis; experiment: Antiprotozoal activity against Acanthamoeba lugdunensis trophozoites assessed as viability after 1 to 48 hrs by trypan blue exclusion assay; assay type: functional
Procedure, shortened: (§3)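 Trophozoites axenized from 2-day monoxenic agar cultures via BCS then PYG media with antibiotics, then cultured antibiotic-free in PYG. 2 × 10⁵ cells/ml suspension mixed 1:1 with medium holding compound; final […]. Survivors counted by haemocytometer with trypan blue at 1, 24, 48 h; eradication confirmed by 14-day PYG regrowth; MTC = lowest concentration giving 100% eradication.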

[7] = tested on: Acanthamoeba quina; experiment: Antiprotozoal activity against Acanthamoeba quina trophozoites assessed as viability after 1 to 48 hrs by trypan blue exclusion assay; assay type: functional; procedure, shortened: as §3
[8] = tested on: Staphylococcus aureus; experiment: Antimicrobial activity against Staphylococcus aureus ATCC 29/58 assessed as prevention of colony formation after 24 hrs by spectrophotometry; assay type: functional; details: ATCC 29/58, 24 h
Procedure, shortened: (§4)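 Bacteria grown 24 h on blood agar, Candida on Sabouraud agar; suspensions in physiological solution (pH 7.2), 5 × 10⁷ CFU/ml bacteria, 5 × 10⁵ CFU/ml Candida. […] suspension added to aqueous compound solution plus double-strength peptone broth (bacteria) or Sabouraud medium (Candida). Incubated 24 h at 37 °C in 96-well plates, then subcultured on agar 24 h at 37 °C.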

[9] = tested on: Escherichia coli; experiment: Antimicrobial activity against Escherichia coli ATCC 377/79 assessed as prevention of colony formation after 24 hrs by spectrophotometry; assay type: functional; details: ATCC 377/79, 24 h; procedure, shortened: as §4
[10] = tested on: Candida albicans; experiment: Antimicrobial activity against Candida albicans ATCC 8186 assessed as prevention of colony formation after 24 hrs by spectrophotometry; assay type: functional; details: ATCC 8186, 24 h; procedure, shortened: as §4
[11] = Solubility of the compound in water; assay type: physicochemical; details: buffer
[12] = tested on: Acanthamoeba quina; experiment: Ratio of miltefosine MTC to compound MTC for Acanthamoeba quina trophozoites assessed as viability after 1 to 48 hrs by trypan blue exclusion assay; assay type: functional
[13] = Critical micelle concentration of the compound; assay type: ADME

Row | SMILES | IC50 [1] | IC50 [2] | IC50 [3] | IC50 [4] | inhibition at 24 h, 500 µM [5] | MTC [6] | MTC [7] | MIC [8] | MIC [9] | MIC [10] | solubility [11] | Ratio [12] | growth inhibition (GI) [5] | CMC [13]
1 | CCCCCCCCCCCCCCC[N+](C)(C)CCOP(=O)([O-])OCC | 14.4 µM | 7.44 µM | 35.2 µM | 30.5 µM | 10% | 62.5 µM | 62.5 µM | > 1000 µM | > 1000 µM | 21.1 µM (≈ 8.62 µg/mL) | soluble | 2 | – | –
2 | CCCCCCCCCC[N+](C)(C)CCOP(=O)([O-])OCCCCCCC | 26.2 µM | 4.7 µM | 437 µM | 647 µM | – | 125 µM | 125 µM | > 1000 µM | > 1000 µM | 352 µM (≈ 144 µg/mL) | soluble | – | Non-toxic | –
3 | CCCCCCCCCCCCCCCCOP(=O)([O-])OCC[N+](C)(C)C [MILTEFOSINE] | 35.7 µM | 8.87 µM | 67.2 µM | 81.3 µM | – | 250 µM | 125 µM | 11.5 µM (≈ 4.69 µg/mL) | > 1000 µM | 2.87 µM (≈ 1.17 µg/mL) | – | – | – | 1.25 umol/dm3
4 | CCCCCCCCCOP(=O)([O-])OCC[N+](C)(C)CCCCCCCC | 34 µM | 7.31 µM | 146 µM | 170 µM | – | 250 µM | 250 µM | > 1000 µM | > 1000 µM | 734 µM (≈ 299 µg/mL) | soluble | – | Non-toxic | –
5 | CCCCCCCCCCCCOP(=O)([O-])OCC[N+](C)(C)CCCCC | 66.1 µM | 24.8 µM | 55.2 µM | 93.2 µM | – | 125 µM | 125 µM | > 1000 µM | > 1000 µM | 184 µM (≈ 74.8 µg/mL) | soluble | – | – | –
6 | CCCCCCCCC[N+](C)(C)CCOP(=O)([O-])OCCCCCCCC | 19.2 µM | 4.32 µM | 280 µM | 544 µM | – | 125 µM | 125 µM | > 1000 µM | > 1000 µM | 367 µM (≈ 150 µg/mL) | soluble | – | Non-toxic | –
7 | CCCCCCCCCCCCCCOP(=O)([O-])OCC[N+](C)(C)CCC | 50.6 µM | 28.6 µM | 51.4 µM | 127 µM | – | 125 µM | 125 µM | > 1000 µM | > 1000 µM | 11.7 µM (≈ 4.77 µg/mL) | soluble | – | – | –
8 | CCCCCCCCCCCCCCCOP(=O)([O-])OCC[N+](C)(C)CC | 43.3 µM | 10.1 µM | 62.7 µM | 96.8 µM | – | 125 µM | 125 µM | > 1000 µM | > 1000 µM | 2.93 µM (≈ 1.19 µg/mL) | soluble | – | – | –
9 | CCCCCCCCOP(=O)([O-])OCC[N+](C)(C)CCCCCCCC | – | – | – | – | – | – | – | – | – | – | – | – | – | 1 mmol/dm3
10 | CCCCCCCCCCC[N+](C)(C)CCOP(=O)([O-])OCCCCCC | 64.5 µM | 25.7 µM | 96 µM | 31.2 µM | – | 62.5 µM | 125 µM | > 1000 µM | > 1000 µM | 360 µM (≈ 147 µg/mL) | soluble | – | – | –
11 | CCCCCCCCCCOP(=O)([O-])OCC[N+](C)(C)CCCCCCC | 62.2 µM | 35.1 µM | 52.9 µM | 101 µM | – | 250 µM | 250 µM | > 1000 µM | > 1000 µM | 180 µM (≈ 73.3 µg/mL) | soluble | – | – | –
12 | CCCCCCCCCCCCCC[N+](C)(C)CCOP(=O)([O-])OCCC | 20.9 µM | 9.26 µM | 29.1 µM | 29.4 µM | 12% | 125 µM | 125 µM | > 1000 µM | > 1000 µM | 86.3 µM (≈ 35.2 µg/mL) | soluble | – | – | –
13 | CCCCCCCCCCCC[N+](C)(C)CCOP(=O)([O-])OCCCCC | 25.8 µM | 18.3 µM | 68 µM | 71.2 µM | – | 125 µM | 125 µM | > 1000 µM | > 1000 µM | 352 µM (≈ 144 µg/mL) | soluble | – | – | –
14 | CCCCCCCCCCCOP(=O)([O-])OCC[N+](C)(C)CCCCCC | 111 µM | 19.2 µM | 82.6 µM | 92 µM | – | 125 µM | 250 µM | > 1000 µM | > 1000 µM | 188 µM (≈ 76.4 µg/mL) | soluble | – | – | –
